For experiment [1], the system named is Staphylococcus aureus. As to the kind of experiment: Antibacterial activity against Staphylococcus aureus at 1.6125 to 50 ug/ml after 16 hrs by serial dilution method. The format is functional, organism-based. The gist of the method: (§1)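 Broth tube serial dilution MIC. Test compounds were stocked at 1 mg/mL in DMF and twofold diluted in trypticase soya broth across six tubes. Each organism was grown 6 h at 37 °C, adjusted to […] (10⁸ cfu/mL) and diluted to 10⁵ cfu/mL; 1 mL was added per tube. Tubes were incubated 16 h at 37 °C. MIC was read as the concentration giving no visible growth. Inoculum and broth controls were included.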

The subject of experiment [2] is Bacillus subtilis. As to the kind of experiment: Antibacterial activity against Bacillus subtilis after 16 hrs by serial dilution method. The format is functional. The gist of the method:
as §1

For experiment [3], the system named is Escherichia coli. As to the kind of experiment: Antibacterial activity against Escherichia coli after 16 hrs by serial dilution method. The format is functional. The gist of the method: as §1
Experiment [4] relates to Pseudomonas aeruginosa. As to the kind of experiment: Antibacterial activity against Pseudomonas aeruginosa after 16 hrs by serial dilution method. The format is functional. The gist of the method:
as §1

The test system of experiment [5] is Staphylococcus aureus. As to the kind of experiment: Antibacterial activity against Staphylococcus aureus after 16 hrs by serial dilution method. The format is functional. The gist of the method: as §1
Experiment [6] relates to Bacillus subtilis. As to the kind of experiment: Antibacterial activity against Bacillus subtilis at 1.6125 to 50 ug/ml after 16 hrs by serial dilution method. The format is functional, organism-based. In a few lines: as §1
Experiment [7] concerns Escherichia coli. As to the kind of experiment: Antibacterial activity against Escherichia coli at 1.6125 to 50 ug/ml after 16 hrs by serial dilution method. The format is functional, organism-based. The gist of the method:
as §1

In experiment [8] the test system is Pseudomonas aeruginosa. As to the kind of experiment: Antibacterial activity against Pseudomonas aeruginosa at 1.6125 to 50 ug/ml after 16 hrs by serial dilution method. The format is functional, organism-based. In a few lines:
as §1

Usually MIC stands for the least concentration at which growth counts as inhibited. Read a low MIC as inhibition by little substance.

SMILES strings stand for the structures. Values after ≈ are worked out from the molar mass of the structure shown. Active and inactive are the calls of the source. The rule behind the calls is not given here.

Regarding `CSc1ccc(-c2n[nH]cc2/C=N/Nc2nc(-c3ccc(Cl)cc3Cl)cs2)cc1`, the outcome in the experiment on Staphylococcus aureus [1] was inactive. In addition, the MIC with Bacillus subtilis [2], in the experiment on Escherichia coli [3] and against Pseudomonas aeruginosa [4] was 50 µg/mL (≈ 109 µM) in each case.
Turning to `O=c1oc2ccccc2cc1-c1csc(N/N=C/c2c[nH]nc2-c2ccc(Cl)cc2Cl)n1`, the minimal inhibitory concentration (MIC) against Staphylococcus aureus [5] is 3.12 µg/mL (≈ 6.48 µM); against Bacillus subtilis [2] it was 1.61 µg/mL (≈ 3.34 µM); with Escherichia coli [3], 1.61 µg/mL (≈ 3.34 µM); in the experiment with Pseudomonas aeruginosa [4], 1.61 µg/mL (≈ 3.34 µM).
For the molecule `Clc1ccc(-c2csc(N/N=C/c3c[nH]nc3-c3ccc(-c4ccccc4)cc3)n2)c(Cl)c1`, the outcome in the experiment with Staphylococcus aureus [1], with Bacillus subtilis [6], with Escherichia coli [7] and with Pseudomonas aeruginosa [8] was inactive.
Regarding `O=c1oc2ccccc2cc1-c1csc(N/N=C/c2c[nH]nc2-c2cc(Cl)sc2Cl)n1`, the MIC against Staphylococcus aureus [5] worked out at 1.61 µg/mL (≈ 3.3 µM); against Bacillus subtilis [2], 1.61 µg/mL (≈ 3.3 µM); against Escherichia coli [3], 3.12 µg/mL (≈ 6.4 µM); in the experiment on Pseudomonas aeruginosa [4], 1.61 µg/mL (≈ 3.3 µM).
As to `O=c1oc2ccc(Br)cc2cc1-c1csc(N/N=C/c2c[nH]nc2-c2ccc(Cl)cc2Cl)n1`, the minimal inhibitory concentration (MIC) is 3.12 µg/mL (≈ 5.57 µM) against Staphylococcus aureus [5], 3.12 µg/mL (≈ 5.57 µM) against Bacillus subtilis [2], 1.61 µg/mL (≈ 2.87 µM) with Escherichia coli [3] and 1.61 µg/mL (≈ 2.87 µM) against Pseudomonas aeruginosa [4].
Regarding `CSc1ccc(-c2n[nH]cc2/C=N/Nc2nc(-c3cc4cc(Br)ccc4oc3=O)cs2)cc1`, the outcome with Staphylococcus aureus [1], with Bacillus subtilis [6], with Escherichia coli [7] and in the experiment on Pseudomonas aeruginosa [8] was inactive.
`O=c1oc2ccc(Br)cc2cc1-c1csc(N/N=C/c2c[nH]nc2-c2cc(Cl)sc2Cl)n1`: the MIC against Staphylococcus aureus [5], against Bacillus subtilis [2], against Escherichia coli [3] and with Pseudomonas aeruginosa [4] was 1.61 µg/mL (≈ 2.84 µM) throughout.
On to `CSc1ccc(-c2n[nH]cc2/C=N/Nc2nc(-c3cc4ccccc4oc3=O)cs2)cc1`, for which the outcome in the experiment on Staphylococcus aureus [1], with Bacillus subtilis [6], with Escherichia coli [7] and with Pseudomonas aeruginosa [8] was inactive.
Consider `O=c1oc2ccc(Br)cc2cc1-c1csc(N/N=C/c2c[nH]nc2-c2ccc(-c3ccccc3)cc2)n1`, for which the result in the experiment with Staphylococcus aureus [1], in the experiment with Bacillus subtilis [6], with Escherichia coli [7] and in the experiment with Pseudomonas aeruginosa [8] was inactive.
Regarding `O=c1oc2ccccc2cc1-c1csc(N/N=C/c2c[nH]nc2-c2ccc(-c3ccccc3)cc2)n1`, the outcome in the experiment with Staphylococcus aureus [1], with Bacillus subtilis [6], in the experiment on Escherichia coli [7] and in the experiment with Pseudomonas aeruginosa [8] was inactive.
Take `CO/N=C(\C(=O)N[C@@H]1C(=O)N2C(C(=O)O)=C(CSc3nc(=O)c(O)nn3C)CS[C@H]12)c1csc(N)n1` [CEFTRIAXONE]: the MIC stood at 3.12 µg/mL (≈ 5.63 µM) in the experiment on Staphylococcus aureus [5], 1.61 µg/mL (≈ 2.91 µM) with Bacillus subtilis [2], 1.61 µg/mL (≈ 2.91 µM) against Escherichia coli [3] and 1.61 µg/mL (≈ 2.91 µM) against Pseudomonas aeruginosa [4].
Take `Clc1ccc(-c2csc(N/N=C/c3c[nH]nc3-c3ccc(Cl)cc3Cl)n2)c(Cl)c1`: the MIC against Staphylococcus aureus [5] amounted to 3.12 µg/mL (≈ 6.47 µM); in the experiment with Escherichia coli [3], 50 µg/mL (≈ 103 µM). For the same molecule, the outcome in the experiment with Bacillus subtilis [6] and with Pseudomonas aeruginosa [8] was inactive.
For the molecule `Clc1ccc(-c2csc(N/N=C/c3c[nH]nc3-c3cc(Cl)sc3Cl)n2)c(Cl)c1`, the MIC with Staphylococcus aureus [5] stood at 3.12 µg/mL (≈ 6.39 µM); in the experiment with Bacillus subtilis [2], 1.61 µg/mL (≈ 3.3 µM); against Escherichia coli [3], 1.61 µg/mL (≈ 3.3 µM); in the experiment on Pseudomonas aeruginosa [4], 1.61 µg/mL (≈ 3.3 µM).

Values taken from ChEMBL document CHEMBL1287641, “Synthesis, characterization and anti-microbial studies of some novel 2,4-disubstituted thiazoles” (2010).
